≈ marks a conversion by molar mass, not a printed value.
Experiments:
Staphylococcus aureus [1] = assay: Antibacterial activity against methicillin-resistant Staphylococcus aureus NRS100 after 18 hrs by broth microdilution method
[2] = Cytotoxicity against human HeLa cells after 24 hrs by CellTiter-Glo luminescent cell viability assay; format: toxicity, cell-based
Summary of the method: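 HeLa cells seeded at 20 000 cells/well in DMEM with 10% FCS and 1% penicillin/streptomycin, grown 16 h at 37 °C in 5% CO2. Medium then replaced and compounds added in DMSO (1 μL per 100 μL), final 0.5–32 μg/mL, triplicate. After 24 h at 37 °C, plates equilibrated to room temperature and CellTiter-Glo luminescence read.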

Staphylococcus aureus [3] = assay: (§1) Potentiation of amoxicillin/clavulanic acid-induced antibacterial activity against methicillin-resistant Staphylococcus aureus NRS100 assessed as compound concentration required in combination with amoxicillin/clavulanic acid to return MRSA sensitive concentration below 4 ug/ml after overnight incubation; format: functional
Summary of the method: (§2)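 Antibiotic held at fixed final level in MHB (amoxicillin/clavulanic acid 4/2 μg/mL; cefazolin 8 μg/mL); test compound (10 mg/mL DMSO stock) 2-fold serially diluted from 64 μg/mL top; final inoculum OD600 0.001; overnight at 37 °C with shaking; MRC = lowest compound concentration with no visible growth.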

Staphylococcus aureus [4] = assay: Potentiation of cefazolin-induced antibacterial activity against methicillin-resistant Staphylococcus aureus ATCC BAA-44 assessed as compound concentration required in combination with cefazolin to return MRSA sensitive concentration below 8 ug/ml after overnight incubation; format: functional; summary of the method: as §2
Staphylococcus aureus [5] = assay: Potentiation of meropenem-induced antibacterial activity against methicillin-resistant Staphylococcus aureus ATCC BAA-44 assessed as fold reduction in meropenem MIC at 20 uM after 18 hrs by broth microdilution method; format: functional
Staphylococcus aureus [6] = assay: Potentiation of cefazolin-induced antibacterial activity against methicillin-resistant Staphylococcus aureus ATCC BAA-44 assessed as fold reduction in cefazolin MIC at 20 uM after 18 hrs by broth microdilution method; format: functional
Staphylococcus aureus [7] = assay: Potentiation of gentamycin-induced antibacterial activity against methicillin-resistant Staphylococcus aureus ATCC BAA-44 assessed as fold reduction in gentamycin MIC at 20 uM after 18 hrs by broth microdilution method; format: functional
Staphylococcus aureus [8] = assay: Potentiation of daptomycin-induced antibacterial activity against methicillin-resistant Staphylococcus aureus ATCC BAA-44 assessed as fold reduction in daptomycin MIC at 20 uM after 18 hrs by broth microdilution method; format: functional
Staphylococcus aureus [9] = assay: Potentiation of tetracycline-induced antibacterial activity against methicillin-resistant Staphylococcus aureus ATCC BAA-44 assessed as fold reduction in tetracycline MIC at 20 uM after 18 hrs by broth microdilution method; format: functional
Staphylococcus aureus [10] = assay: Potentiation of erythromycin-induced antibacterial activity against methicillin-resistant Staphylococcus aureus ATCC BAA-44 assessed as fold reduction in erythromycin MIC at 20 uM after 18 hrs by broth microdilution method; format: functional
Staphylococcus aureus [11] = assay: Potentiation of clindamycin-induced antibacterial activity against methicillin-resistant Staphylococcus aureus ATCC BAA-44 assessed as fold reduction in ciprofloxacin MIC at 20 uM after 18 hrs by broth microdilution method; format: functional
Staphylococcus aureus [12] = assay: Potentiation of oxacillin-induced antibacterial activity against methicillin-resistant Staphylococcus aureus ATCC BAA-44 assessed as fold reduction in oxacillin MIC at 20 uM after 18 hrs by broth microdilution method; format: functional
Staphylococcus aureus [13] = assay: Potentiation of amoxicillin/clavulanic acid-induced antibacterial activity against methicillin-resistant Staphylococcus aureus ATCC BAA-44 assessed as fold reduction in amoxicillin/clavulanic acid MIC at 20 uM after 18 hrs by broth microdilution method; format: functional
Staphylococcus aureus [14] = assay: Potentiation of ciprofloxacin-induced antibacterial activity against methicillin-resistant Staphylococcus aureus ATCC BAA-44 assessed as fold reduction in ciprofloxacin MIC at 20 uM after 18 hrs by broth microdilution method; format: functional
Staphylococcus aureus [15] = assay: Potentiation of methicillin-induced antibacterial activity against methicillin-resistant Staphylococcus aureus ATCC BAA-44 assessed as fold reduction in methicillin MIC at 20 uM after 18 hrs by broth microdilution method; format: functional
Staphylococcus aureus [16] = assay: Potentiation of streptomycin-induced antibacterial activity against methicillin-resistant Staphylococcus aureus ATCC BAA-44 assessed as fold reduction in streptomycin MIC at 20 uM after 18 hrs by broth microdilution method; format: functional
Staphylococcus aureus [17] = assay: as §1, with “NRS-45898” for “NRS100”; format: functional; summary of the method: as §2
Staphylococcus aureus [18] = assay: Antibacterial activity against methicillin-resistant Staphylococcus aureus NRS-45898 after 18 hrs by broth microdilution method
Staphylococcus aureus [19] = assay: as §1, with “NRS-46070” for “NRS100”; format: functional; summary of the method: as §2
Staphylococcus aureus [20] = assay: Antibacterial activity against methicillin-resistant Staphylococcus aureus NRS-46070 after 18 hrs by broth microdilution method
Staphylococcus aureus [21] = assay: Antibacterial activity against methicillin-resistant Staphylococcus aureus NRS-46231 after 18 hrs by broth microdilution method
Staphylococcus aureus [22] = assay: as §1, with “NRS-46231” for “NRS100”; format: functional; summary of the method: as §2
Staphylococcus aureus [23] = assay: Potentiation of amoxicillin/clavulanic acid-induced antibacterial activity against methicillin-resistant Staphylococcus aureus ATCC BAA-44 assessed as fractional inhibitory concentration by checkerboard assay; format: functional
Summary of the method: (§3)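 Checkerboard in MRSA; FICI = FICA + FICB, each FIC being the combination concentration (MRC) divided by that agent's MIC alone; FICI <0.5 taken as synergy.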

Staphylococcus aureus [24] = assay: Potentiation of cefazolin-induced antibacterial activity against methicillin-resistant Staphylococcus aureus ATCC BAA-44 assessed as fractional inhibitory concentration by checkerboard assay; format: functional; summary of the method: as §3

SMILES	MIC (Staphylococcus aureus [1]) [µg/mL]	GI50 at 24 h [2] [µg/mL]	MRC (Staphylococcus aureus [3]) [µg/mL]	MRC (Staphylococcus aureus [4]) [µg/mL]	further results
C=C1CCCC[C@@]23N(C(=N)N)CC[C@@]12c1c(C)cc(C)cc1N3C	> 64	19 (≈ 58.6 µM)	32	16	
C=C1CCCC[C@@]23N(C(=O)OCC)CC[C@@]12c1cc(F)ccc1N3C	> 64	> 64	>64	>64	
C=C1CCC[C@@]23N(C(=O)OCC)CC[C@@]12c1cc(Cl)ccc1N3C	> 64	41 (≈ 118 µM)	8	16	
C=C1CCCC[C@@]23N(C(=O)NCC)CC[C@@]12c1c(C)cc(C)cc1N3C	> 64	51 (≈ 144 µM)	>64	>64	
C=C1CCCC[C@@]23NCC[C@@]12c1c(C)cc(C)cc1N3C	> 64	26 (≈ 92.1 µM)	64	32	
C=C1CCCC[C@@]23N(C(=O)OC)CC[C@@]12c1cc(Cl)ccc1N3C	> 64	53 (≈ 153 µM)	4	8	
C=C1CCCC[C@@]23N(C(=O)OCc4ccccc4)CC[C@@]12c1c(C)cc(C)cc1N3C	> 64	> 64	64	>64	
C=C1CCCC[C@@]23N(C(C)=O)CC[C@@]12c1c(C)cc(C)cc1N3C	> 64	15 (≈ 46.2 µM)	32	32	
C=C1CCCC[C@@]23N(C(=O)CCC(=O)O)CC[C@@]12c1c(C)cc(C)cc1N3C	> 64	> 64	>64	>64	
C=C1CCCC[C@@]23N(C(=O)OC)CC[C@@]12c1cc(C)ccc1N3C	> 64	27 (≈ 82.7 µM)	4	8	
C=C1CCC[C@@]23N(C(=O)OC)CC[C@@]12c1c(C)cc(C)cc1N3C	> 64	40 (≈ 123 µM)	8	16	
C=C1CCCC[C@@]23N(C)CC[C@@]12c1c(C)cc(C)cc1N3C	> 64	20 (≈ 67.5 µM)	16	8	
C=C1CCCC[C@@]23N(C(N)=O)CC[C@@]12c1c(C)cc(C)cc1N3C	> 64	19 (≈ 58.4 µM)	64	64	
C=C1CCC[C@@]23N(C(=O)OC)CC[C@@]12c1cc(Cl)ccc1N3C	> 64	41 (≈ 123 µM)	8	16	
C=C1CCCC[C@@]23N(C(=O)OCC)CC[C@@]12c1cc(F)c(OC)cc1N3C	> 64	> 64	>64	>64	
C=C1CCC[C@@]23N(C(=O)OCC)CC[C@@]12c1cc(C)ccc1N3C	> 64	43 (≈ 132 µM)	32	64	
C#CCN1c2cc(C)cc(C)c2[C@@]23CCN(C(=O)OC)[C@@]12CCCCC3=C	> 64	17 (≈ 46.6 µM)	64	64	
C=C1CCCC[C@@]23N(C(=O)OC)CC[C@@]12c1c(C)cc(C)cc1N3C	> 64	20 (≈ 58.7 µM)	16	16	fold change (FC) (Staphylococcus aureus [5]): 16; fold change (FC) (Staphylococcus aureus [6]): 16; fold change (FC) (Staphylococcus aureus [7]): 1; fold change (FC) (Staphylococcus aureus [8]): 1; fold change (FC) (Staphylococcus aureus [9]): 2; fold change (FC) (Staphylococcus aureus [10]): 1; fold change (FC) (Staphylococcus aureus [11]): 1; fold change (FC) (Staphylococcus aureus [12]): 8; fold change (FC) (Staphylococcus aureus [13]): 8; fold change (FC) (Staphylococcus aureus [14]): 2; fold change (FC) (Staphylococcus aureus [15]): 16; fold change (FC) (Staphylococcus aureus [16]): 1
C=C1CCCC[C@]23N(C)c4cc(C)cc(C)c4[C@]12CCN3S(=O)(=O)c1ccc(Cl)cc1	> 64	> 64	>64	>64	
C=C1CCCC[C@@]23N(CC)CC[C@@]12c1c(C)cc(C)cc1N3C	> 64	18 (≈ 58 µM)	32	8	
C=C1CCCC[C@]23Nc4cc(C)cc(C)c4[C@]12CCN3C(=O)OC	> 64	28 (≈ 85.8 µM)	8	4	
C=C1CCC[C@@]23N(C(=O)OC)CC[C@@]12c1cc(C)ccc1N3C	> 64	15 (≈ 48 µM)	16	16	
C=C1CCCC[C@@]23N(C(=O)OC)CC[C@@]12c1ccccc1N3C	> 64	30 (≈ 96 µM)	>64	>64	
C=C1CCCC[C@@]23N(C(=O)OC)CC[C@@]12c1c(C)cc(C)cc1N3CC	> 64	30 (≈ 84.6 µM)	4	2	
C=C1CCCC[C@@]23N(C(=O)C(F)(F)F)CC[C@@]12c1c(C)cc(C)cc1N3C	> 64	> 64	>64	>64	
C=C1CCCC[C@@]23N(C(=O)OC(C)(C)C)CC[C@@]12c1c(C)cc(C)cc1N3C	> 64	47 (≈ 123 µM)	4	8	
C=C1CCCC[C@@]23N(C(=O)OCC)CC[C@@]12c1c(C)cc(C)cc1N3C	> 64	61 (≈ 172 µM)	2	2	MRC (Staphylococcus aureus [17]): 2 µg/mL; MIC (Staphylococcus aureus [18]): > 64 µg/mL; MRC (Staphylococcus aureus [19]): 2 µg/mL; MIC (Staphylococcus aureus [20]): > 64 µg/mL; MIC (Staphylococcus aureus [21]): > 64 µg/mL; MRC (Staphylococcus aureus [22]): 2 µg/mL; fractional inhibitory concentration index (FICI) (Staphylococcus aureus [23]): 0.127; fractional inhibitory concentration index (FICI) (Staphylococcus aureus [24]): 0.078
C=C1CCCC[C@@]23N(C(=O)NCc4ccccc4)CC[C@@]12c1c(C)cc(C)cc1N3C	> 64	> 64	>64	>64	
